# Measured values from ChEMBL document CHEMBL1127536, “2-Azetidinones as inhibitors of cholesterol absorption” (J Med Chem, 1994).
# pIC50: −log10 of the molar value.
# Target: T1, Sterol O-acyltransferase 1 (Rattus norvegicus) (UniProt O70536)
# T1 sequence (whole entry): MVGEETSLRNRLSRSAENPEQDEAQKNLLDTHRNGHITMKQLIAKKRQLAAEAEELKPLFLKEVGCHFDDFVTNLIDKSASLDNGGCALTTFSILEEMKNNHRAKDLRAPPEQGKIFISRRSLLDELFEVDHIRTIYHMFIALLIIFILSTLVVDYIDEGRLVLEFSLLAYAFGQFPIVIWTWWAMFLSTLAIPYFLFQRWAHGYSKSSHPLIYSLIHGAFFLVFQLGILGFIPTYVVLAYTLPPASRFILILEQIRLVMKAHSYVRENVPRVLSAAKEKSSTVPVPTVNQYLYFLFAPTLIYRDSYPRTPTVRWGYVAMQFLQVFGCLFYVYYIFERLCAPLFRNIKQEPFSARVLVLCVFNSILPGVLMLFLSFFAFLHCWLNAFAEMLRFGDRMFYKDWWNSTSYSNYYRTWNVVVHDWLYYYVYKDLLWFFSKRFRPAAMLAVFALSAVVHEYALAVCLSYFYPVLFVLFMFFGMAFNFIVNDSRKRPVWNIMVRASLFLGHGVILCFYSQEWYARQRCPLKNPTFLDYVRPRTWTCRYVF
# Experiment: Inhibition of Acyl coenzyme A:cholesterol acyltransferase in microsomal ACAT assay at 10 uM
# Settings: 10 uM
# How it was run: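 Rat hepatic microsomes (12.5 μg protein) with 90 µM fatty-acid-free BSA in 0.1 M potassium phosphate, 2 mM DTT, pH 7.4. Compound added from DMSO stocks and preincubated 15 min at 37 °C. Reaction started with [³H]-oleoyl-CoA (10 μM final) and run 15 min at 37 °C. Aliquot spotted on silica TLC, developed, and radioactivity in the cholesteryl oleate band counted by scintillation.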
row,Compound,inhibition
1,COc1ccc(N2C(=O)[C@@](CCCc3ccccc3)(c3ccccc3)[C@H]2c2ccccc2)cc1,84%
2,COc1ccc(N2C(=O)[C@@H](CCCc3ccccc3)[C@H]2c2ccccc2)cc1,28%
3,COc1cc(OC)c(N2C(=O)[C@@H](CCCc3ccccc3)[C@H]2c2ccccc2)c(OC)c1,61%
4,CCCCCCCCCCC(C)(C)C(=O)Nc1c(OC)cc(OC)cc1OC [CL-976],72%
5,CC[C@]1(CCCc2ccccc2)C(=O)N(c2ccc(OC)cc2)[C@@H]1c1ccccc1,33%
6,CC[C@@]1(CCCc2ccccc2)C(=O)N(c2c(OC)cc(OC)cc2OC)[C@@H]1c1ccccc1,82%
7,CC[C@]1(CCCc2ccccc2)CN(c2c(OC)cc(OC)cc2OC)C1=O,38%
8,CC[C@]1(CCCc2ccccc2)C(=O)N(c2c(OC)cc(OC)cc2OC)[C@@H]1c1ccccc1,42%

# Same assay, conditions: 25 uM, in the assay text read “at 25 uM” for “at 10 uM”
row,Compound,inhibition
1,COc1ccc(N2C(=O)[C@@](C(=O)Cc3ccccc3)(c3ccccc3)[C@H]2c2ccccc2)cc1,83%

# System: Cricetinae gen. sp.
# Experiment: Percent reduction in plasma cholesterol was evaluated by hamster cholesterol absorption assay at the particular dose of 100 (mg/kg/day)
# Format: functional, Cricetulus griseus
# Settings: not given
# How it was run: (§1)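 Hamsters fed cholesterol for 1 week while dosed daily (mg/kg/day). Read-out was inhibition of the rise in plasma cholesterol, measured by a cholesterol oxidase kit method.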
row,Compound,Reduction
1,COc1ccc(N2C(=O)[C@@](C(=O)Cc3ccccc3)(c3ccccc3)[C@H]2c2ccccc2)cc1,10%

# System: Cricetinae gen. sp.
# Experiment: Percent reduction of hepatic cholesteryl esters was evaluated by hamster cholesterol absorption assay at the particular dose of 100 (mg/kg/day)
# Format: functional, Cricetulus griseus
# Settings: not given
# How it was run: (§2)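 Hamsters fed cholesterol for 1 week while dosed daily (mg/kg/day). Liver was Folch-extracted and neutral lipids were analysed by HPLC, giving the reduction in hepatic cholesteryl ester rise as the absorption marker. ED50 was taken from dose-response curves.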
row,Compound,Reduction
1,COc1ccc(N2C(=O)[C@@](C(=O)Cc3ccccc3)(c3ccccc3)[C@H]2c2ccccc2)cc1,26%

# System: Cricetinae gen. sp.
# Experiment: Effective dose evaluated in hamster cholesterol absorption assay
# Format: functional
# Settings: not given
# How it was run: as §2
row,Compound,ED50
1,COc1ccc([C@@H]2[C@@H](CCCc3ccccc3)C(=O)N2c2ccc(OC)cc2)cc1 (racemic) [SCH-48461],7.1 mg/kg/day
2,COc1ccc([C@@H]2[C@@H](CCCc3ccccc3)C(=O)N2c2ccc(OC)cc2)cc1 [SCH-48461],2.2 mg/kg/day

# Same assay, conditions: Cricetinae gen. sp.; read-out: ED50
row,Compound,ED50
1,CCCCCCCCCCC(C)(C)C(=O)Nc1c(OC)cc(OC)cc1OC [CL-976],16 mg/kg/day
2,COc1ccc([C@@H]2[C@H](CCCc3ccccc3)C(=O)N2c2ccc(OC)cc2)cc1,11.5 mg/kg/day

# Target: T2, Sterol O-acyltransferase 1 (Rattus norvegicus, UniProt O70536)
# T2 sequence (O70536 whole entry): T1 sequence (whole entry)
# Experiment: Concentration required for 50% inhibition of Acyl coenzyme A:cholesterol acyltransferase activity using microsomal ACAT assay
# Settings: not given
row,Compound,pIC50
1,COc1ccc(N2C(=O)[C@@](CCCc3ccccc3)(c3ccccc3)[C@H]2c2ccccc2)cc1,5.22

# System: Cricetinae gen. sp.
# Experiment: Percent reduction in plasma cholesterol was evaluated by hamster cholesterol absorption assay at the particular dose of 50(mg/kg/day)
# Format: functional, Cricetulus griseus
# Settings: not given
# How it was run: as §1
row,Compound,Reduction
1,COc1ccc(N2C(=O)[C@@H](CCCc3ccccc3)[C@H]2c2ccccc2)cc1,0%
2,CC[C@]1(CCCc2ccccc2)CN(c2c(OC)cc(OC)cc2OC)C1=O,7%

# System: Cricetinae gen. sp.
# Experiment: Percent reduction of hepatic cholesteryl esters was evaluated by hamster cholesterol absorption assay at the particular dose of 50 (mg/kg/day)
# Format: functional, Cricetulus griseus
# Settings: not given
# How it was run: as §2
row,Compound,Reduction
1,COc1ccc(N2C(=O)[C@@](CCCc3ccccc3)(c3ccccc3)[C@H]2c2ccccc2)cc1,16%
2,COc1ccc(N2C(=O)[C@@H](CCCc3ccccc3)[C@H]2c2ccccc2)cc1,0%
3,CC[C@]1(CCCc2ccccc2)CN(c2ccc(OC)cc2)C1=O,0%
4,COc1cc(OC)c(N2C(=O)[C@@H](CCCc3ccccc3)[C@H]2c2ccccc2)c(OC)c1,-20%
5,CC[C@]1(CCCc2ccccc2)C(=O)N(c2ccc(OC)cc2)[C@@H]1c1ccccc1,29%
6,CC[C@@]1(CCCc2ccccc2)C(=O)N(c2c(OC)cc(OC)cc2OC)[C@@H]1c1ccccc1,31%
7,CC[C@]1(CCCc2ccccc2)CN(c2c(OC)cc(OC)cc2OC)C1=O,-29%
8,CC[C@]1(CCCc2ccccc2)C(=O)N(c2c(OC)cc(OC)cc2OC)[C@@H]1c1ccccc1,0%
9,COc1ccc([C@@H]2[C@@H](CCCc3ccccc3)C(=O)N2c2ccc(OC)cc2)cc1 [SCH-48461],0%

# System: Cricetinae gen. sp.
# Experiment: Percent reduction in plasma cholesterol was evaluated by hamster cholesterol absorption assay at the particular dose of 10 (mg/kg/day)
# Format: functional, Cricetulus griseus
# Settings: not given
# How it was run: as §1
row,Compound,Reduction
1,COc1ccc([C@@H]2[C@@H](CCCc3ccccc3)C(=O)N2c2ccc(OC)cc2)cc1 (racemic) [SCH-48461],21%
2,CCCCCCCCCCC(C)(C)C(=O)Nc1c(OC)cc(OC)cc1OC [CL-976],0%
3,COc1ccc([C@@H]2[C@H](CCCc3ccccc3)C(=O)N2c2ccc(OC)cc2)cc1,17%
4,COc1ccc([C@@H]2[C@@H](CCCc3ccccc3)C(=O)N2c2ccc(OC)cc2)cc1 [SCH-48461],43%

# System: Cricetinae gen. sp.
# Experiment: Percent reduction in plasma cholesterol was evaluated by hamster cholesterol absorption assay at the particular dose of 50 (mg/kg/day)
# Format: functional, Cricetulus griseus
# Settings: not given
# How it was run: as §1
row,Compound,Reduction
1,COc1ccc(N2C(=O)[C@@](CCCc3ccccc3)(c3ccccc3)[C@H]2c2ccccc2)cc1,11%
2,CC[C@]1(CCCc2ccccc2)CN(c2ccc(OC)cc2)C1=O,10%
3,COc1cc(OC)c(N2C(=O)[C@@H](CCCc3ccccc3)[C@H]2c2ccccc2)c(OC)c1,0%
4,CC[C@]1(CCCc2ccccc2)C(=O)N(c2ccc(OC)cc2)[C@@H]1c1ccccc1,12%
5,CC[C@@]1(CCCc2ccccc2)C(=O)N(c2c(OC)cc(OC)cc2OC)[C@@H]1c1ccccc1,0%
6,CC[C@]1(CCCc2ccccc2)C(=O)N(c2c(OC)cc(OC)cc2OC)[C@@H]1c1ccccc1,0%
7,COc1ccc([C@@H]2[C@@H](CCCc3ccccc3)C(=O)N2c2ccc(OC)cc2)cc1 [SCH-48461],10%

# System: Cricetinae gen. sp.
# Experiment: Percent reduction of hepatic cholesteryl esters was evaluated by hamster cholesterol absorption assay at the particular dose of 10 (mg/kg/day)
# Format: functional, Cricetulus griseus
# Settings: not given
# How it was run: as §2
row,Compound,Reduction
1,COc1ccc([C@@H]2[C@@H](CCCc3ccccc3)C(=O)N2c2ccc(OC)cc2)cc1 (racemic) [SCH-48461],60%
2,CCCCCCCCCCC(C)(C)C(=O)Nc1c(OC)cc(OC)cc1OC [CL-976],33%
3,COc1ccc([C@@H]2[C@H](CCCc3ccccc3)C(=O)N2c2ccc(OC)cc2)cc1,55%
4,COc1ccc([C@@H]2[C@@H](CCCc3ccccc3)C(=O)N2c2ccc(OC)cc2)cc1 [SCH-48461],93%
